Measured values taken from ChEMBL document CHEMBL1811767, “Quinoxalin-2(1H)-one derivatives as inhibitors against hepatitis C virus” (J Med Chem, 2011).
Active and inactive are the calls of the source. The rule behind the calls is not given here.

Experiments:
[1] = Cytotoxicity against human Huh7ET cells by CytoTox-one cell proliferation assay; assay type: cell-based; settings: Huh-7
Summary of the method: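 Parallel plate of replicon Huh 7 ET cells (5000/well, DMEM without G418), compounds from DMSO stocks diluted in DMEM, 72 h. Viability by tetrazolium-based CytoTox-1 proliferation assay. Mean of four replicates; IC50 = concentration decreasing cell viability by 50%.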

Hepatitis C virus [2] = assay: Antiviral activity against Hepatitis C virus infected in human Huh7ET cells assessed as inhibition of dicistronic viral RNA replication after 72 hrs by luciferase reporter gene assay; assay type: functional, organism-based, Hepacivirus hominis; settings: Huh-7, 72 h
Summary of the method: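 HCV replicon Huh 7 ET cells seeded 5000/well in DMEM without G418 overnight; compounds dissolved in DMSO, diluted in DMEM, dose-response. After 72 h, replicon-derived luciferase read by Steady-Glo. Mean of four replicates; EC50 = concentration inhibiting HCV RNA replication by 50%.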

Hepacivirus hominis [3] = assay: Inhibition of Hepatitis C virus protease
[4] = Selectivity index, ratio of IC50 for human Huh7ET cells to EC50 for Hepatitis C virus; assay type: toxicity, cell-based, Huh-7; settings: read-out: Ratio IC50/EC50
Summary of the method: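 SI taken as IC50 (CytoTox-1 viability, Huh 7 ET replicon cells, 72 h) divided by EC50 (replicon luciferase, same cells and exposure); each from four-replicate averages.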

Hepacivirus hominis [5] = assay: Inhibition of Hepatitis C virus NS5B polymerase
Hepatitis C virus [6] = assay: Antiviral activity against Hepatitis C virus infected in human Huh7ET cells assessed as inhibition of dicistronic viral RNA replication at 20 uM after 72 hrs by luciferase reporter gene assay; assay type: functional, Hepacivirus hominis, Huh-7; design: scale not given: the % may be the effect or the level left
Summary of the method: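 Primary screen at single 20 μM in replicon Huh 7 ET cells (5000/well, DMEM without G418, overnight seeding). After 72 h exposure, replicon luciferase measured with Steady-Glo. Value expressed as percent inhibition relative to control cells.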

[7] = Cytotoxicity against human Huh7ET cells at 20 uM by CytoTox-one cell proliferation assay; assay type: cell-based; settings: huh-7, 20 µM
Summary of the method: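 Huh 7 ET replicon cells exposed to single 20 μM for 72 h in primary screen; viability by tetrazolium-based CytoTox-1 assay, reported as percent relative to control cells.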

| EC50 (Hepatitis C virus [2]) [µM] | inhibition (Hepacivirus hominis [3]) | inhibition (Hepacivirus hominis [5]) | SMILES | IC50 [1] [µM] | selectivity ratio [4] | Activity (Hepatitis C virus [6]) [%] | Cell viability relative to control [7] [%] |
| --- | --- | --- | --- | --- | --- | --- | --- |
| 1.67 | inactive | inactive | CN(c1cc2ncc(=O)[nH]c2cc1Nc1nc(-c2ccccc2)cs1)C1CCCCC1 | 62.5 | 37.4 |  |  |
|  |  |  | CCN(c1cc2ncc(=O)[nH]c2cc1Nc1nc(-c2ccccc2)cs1)C1CCCCC1 |  |  | 35 | 58 |
